Reference: ChEMBL document CHEMBL1817589, “Synthesis and antibacterial activity of C2-symmetric binaphthyl scaffolded amino acid derivatives” (2011)
≈ marks a conversion by molar mass, not a printed value.

Columns and labels:
Staphylococcus aureus [1] = assay: Antibacterial activity against Staphylococcus aureus; format: functional
Staphylococcus aureus [2] = assay: Antibacterial activity against vancomycin-sensitive Staphylococcus aureus ATCC 6538P; format: functional
Enterococcus faecium [3] = assay: Antibacterial activity against vancomycin-resistant Enterococcus faecium isolate 243; format: functional
Summary of the method: (§1)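 Wild-type and clinical E. faecium isolates were grown in Enterococcosal broth. Overnight stationary-phase cultures were diluted 1:1000 into fresh medium and incubated with two-fold compound dilutions (seven concentrations) overnight at 37 °C in 96-well plates. The MIC was recorded as the […], and values were rounded.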

Enterococcus faecium [4] = assay: Antibacterial activity against vancomycin-resistant Enterococcus faecium isolate 449; format: functional; summary of the method: as §1
Enterococcus faecium [5] = assay: Antibacterial activity against vancomycin-resistant Enterococcus faecium isolate 820; format: functional; summary of the method: as §1
Enterococcus faecium [6] = assay: Antibacterial activity against vancomycin-sensitive Enterococcus faecium isolate 987
[7] = Staphylococcus aureus, ATCC 6538P, read-out: MIC
[8] = Enterococcus faecium, isolate 243, read-out: MIC

Row | Compound | MIC (Staphylococcus aureus [1]) [µM] | MIC (Staphylococcus aureus [2]; [7]) [µM] | MIC (Enterococcus faecium [3]; [8]) [µM] | MIC (Enterococcus faecium [4]) [µM] | MIC (Enterococcus faecium [5]) [µM] | MIC (Enterococcus faecium [6]) [µM] | MIC (Staphylococcus aureus [2]) [µM] | MIC (Enterococcus faecium [3]) [µM]
1 | C=CCOc1ccc2ccccc2c1-c1c(OCC(=O)N[C@H](CCCCN)C(=O)N[C@H](CCCNC(=N)N)C(=O)N[C@@H](CC=C)C(=O)OCc2ccccc2)ccc2ccccc12 | 2 (≈ 1.71 µg/mL) | – | – | – | – | – | – | –
2 | C=CCOc1ccc2ccccc2c1-c1c(OCCCC(=O)N[C@H](CCCNC(=N)N)C(=O)OCc2ccccc2)ccc2ccccc12 | 5 (≈ 3.29 µg/mL) | – | – | – | – | – | – | –
3 | C=CCc1cc2ccccc2c(-c2c(OC)c(CC(NC(C)=O)C(=O)N[C@H](CCCNC(=N)N)C(=O)N[C@@H](CC=C)C(=O)OC)cc3ccccc23)c1OC (some centres undefined) | 2 (≈ 1.5 µg/mL) | – | – | – | – | – | – | –
4 | NCCCC[C@@H](NC(=O)CCCOc1ccc2ccccc2c1-c1c(OCCCC(=O)N[C@H](CCCCN)C(=O)OCc2ccccn2)ccc2ccccc12)C(=O)OCc1ccccn1 | – | 129 (≈ 116 µg/mL) | > 129 | > 129 | > 129 | > 129 | – | –
5 | N=C(N)NCCCC[C@@H](NC(=O)CCCOc1ccc2ccccc2c1-c1c(OCCCC(=O)N[C@H](CCCCNC(=N)N)C(=O)OCc2cccc3ccccc23)ccc2ccccc12)C(=O)OCc1cccc2ccccc12 | – | 7 (≈ 7.56 µg/mL) | > 109 | 109 (≈ 118 µg/mL) | 54 (≈ 58.3 µg/mL) | > 108 | – | –
6 | N=C(N)NCCC[C@@H](NC(=O)CCCOc1ccc2ccccc2c1-c1c(OCCCC(=O)N[C@H](CCCNC(=N)N)C(=O)OCc2ccccn2)ccc2ccccc12)C(=O)OCc1ccccn1 | – | 15 (≈ 14.3 µg/mL) | > 122 | > 122 | > 122 | > 122 | – | –
7 | N=C(N)NCCC[C@@H](NC(=O)CCCOc1ccc2ccccc2c1-c1c(OCCCC(=O)N[C@H](CCCNC(=N)N)C(=O)NCc2ccccc2)ccc2ccccc12)C(=O)NCc1ccccc1 | – | 2 (≈ 1.9 µg/mL) | 61 (≈ 57.9 µg/mL) | 61 (≈ 57.9 µg/mL) | 122 (≈ 116 µg/mL) | 122 (≈ 116 µg/mL) | – | –
8 | NCCCC[C@@H](NC(=O)CCCOc1ccc2ccccc2c1-c1c(OCCCC(=O)N[C@H](CCCCN)C(=O)OCc2ccccc2)ccc2ccccc12)C(=O)OCc1ccccc1 | – | 4 (≈ 3.58 µg/mL) | 129 (≈ 115 µg/mL) | 65 (≈ 58.2 µg/mL) | 65 (≈ 58.2 µg/mL) | 129 (≈ 115 µg/mL) | – | –
9 | COC(=O)[C@@H](CCCCN)NC(=O)CCCOc1ccc2ccccc2c1-c1c(OCCCC(=O)N[C@H](CCCCN)C(=O)OC)ccc2ccccc12 | – | > 153 | – | – | – | – | – | –
10 | N=C(N)NCCCC[C@@H](NC(=O)CCCOc1ccc2ccccc2c1-c1c(OCCCC(=O)N[C@H](CCCCNC(=N)N)C(=O)OCc2ccccc2)ccc2ccccc12)C(=O)OCc1ccccc1 | – | 4 (≈ 3.92 µg/mL) | 59 (≈ 57.8 µg/mL) | 59 (≈ 57.8 µg/mL) | 59 (≈ 57.8 µg/mL) | 119 (≈ 117 µg/mL) | – | –
11 | NCCCC[C@@H](NC(=O)CCCOc1ccc2ccccc2c1-c1c(OCCCC(=O)N[C@H](CCCCN)C(=O)OCc2cccc3ccccc23)ccc2ccccc12)C(=O)OCc1cccc2ccccc12 | – | 7 (≈ 6.97 µg/mL) | > 117 | 117 (≈ 116 µg/mL) | 59 (≈ 58.7 µg/mL) | 117 (≈ 116 µg/mL) | – | –
12 | COC(=O)[C@@H](CCCNC(=N)N)NC(=O)CCCOc1ccc2ccccc2c1-c1c(OCCCC(=O)N[C@H](CCCNC(=N)N)C(=O)OC)ccc2ccccc12 | – | 18 (≈ 14.4 µg/mL) | – | > 143 | > 143 | – | – | –
13 | N=C(N)NCCC[C@@H](NC(=O)CCCOc1ccc2ccccc2c1-c1c(OCCCC(=O)N[C@H](CCCNC(=N)N)C(=O)OCc2ccccc2)ccc2ccccc12)C(=O)OCc1ccccc1 (stereo in doubt; 21) | – | 2 (≈ 1.9 µg/mL) | 61 (≈ 58 µg/mL) | 31 (≈ 29.5 µg/mL) | 31 (≈ 29.5 µg/mL) | 31 (≈ 29.5 µg/mL) | – | –
14 | Cl.Cl.N=C(N)NCCC[C@@H](NC(=O)CCCOc1ccc2ccccc2c1-c1c(OCCCC(=O)N[C@H](CCCNC(=N)N)C(=O)OCc2ccccc2)ccc2ccccc12)C(=O)OCc1ccccc1 (stereo in doubt; 22) | – | – | – | – | – | – | 4 | 31
15 | CN[C@H](CC(C)C)C(=O)N[C@H]1C(=O)N[C@@H](CC(N)=O)C(=O)N[C@H]2C(=O)N[C@H]3C(=O)N[C@H](C(=O)N[C@H](C(=O)O)c4cc(O)cc(O)c4-c4cc3ccc4O)[C@H](O)c3ccc(c(Cl)c3)Oc3cc2cc(c3O[C@@H]2O[C@H](CO)[C@@H](O)[C@H](O)[C@H]2O[C@H]2C[C@](C)(N)[C@H](O)[C@H](C)O2)Oc2ccc(cc2Cl)[C@H]1O [VANCOMYCIN] | – | 1 (≈ 1.45 µg/mL) | 1 (≈ 1.45 µg/mL) | 43 (≈ 62.3 µg/mL) | > 86 | < 1 | – | –
